E-selectin induc = E-selectin induction on HUVECs; 0.37% of 260,000 active; activation, % at 7.58 µM; P16581; HUVEC E-selectin immunofluorescence imaging; normalized: neutral wells 0, TNF-alpha wells 100;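 active = mean E-selectin-positive cell signal at least 10% of the positive control, reached in at least 60% of replicates, without over 20% cell loss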
Target sequence (P16581 whole entry, looked up): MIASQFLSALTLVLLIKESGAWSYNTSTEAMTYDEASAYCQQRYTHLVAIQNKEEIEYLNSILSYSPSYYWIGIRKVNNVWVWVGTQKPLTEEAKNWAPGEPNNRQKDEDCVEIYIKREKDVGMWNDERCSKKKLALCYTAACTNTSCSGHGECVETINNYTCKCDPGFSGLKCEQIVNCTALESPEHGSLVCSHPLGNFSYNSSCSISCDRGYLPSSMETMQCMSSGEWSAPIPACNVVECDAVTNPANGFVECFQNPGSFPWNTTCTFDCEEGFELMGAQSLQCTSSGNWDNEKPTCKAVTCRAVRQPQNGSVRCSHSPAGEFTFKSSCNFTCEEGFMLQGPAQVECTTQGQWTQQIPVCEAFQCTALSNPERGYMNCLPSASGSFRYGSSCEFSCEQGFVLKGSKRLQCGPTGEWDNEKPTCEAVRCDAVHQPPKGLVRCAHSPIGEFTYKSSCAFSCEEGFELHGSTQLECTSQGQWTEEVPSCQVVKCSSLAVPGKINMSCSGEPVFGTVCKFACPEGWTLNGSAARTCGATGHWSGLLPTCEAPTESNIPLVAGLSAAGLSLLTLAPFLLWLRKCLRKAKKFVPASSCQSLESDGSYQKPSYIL
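Assay system: HUVEC primary endothelial cells. Input: 3,000 HUVEC seeded per well. Doses: one compound dose added by pin transfer. Read-out basis: % PE-positive cells. Benchmarks: TNF-alpha high, DMSO low. Detection: immunofluorescence imaging. Buffer or medium: EGM-2, gelatin.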
SIRT5 inh = sirtuin-5 (human) deacylase inhibition; Q9NXA8; Purified SirT5, succinyl-peptide AMC, trypsin-coupled fluorescence; inhibition, % at 15 µM; 1.1% of 330,000 active; in the data active = inhibition above about 15%
DENV2 CPE rescue = DENV2-induced cell death inhibition; DENV2-infected cells, cytopathic effect rescue, plate reader; AID 651640; 1.7% of 350,000 active; CPE inhibition, % at 9.99 µM; in the data active = CPE inhibition above about 20%, passing the limit was not always enough; tested in BHK-21 cells
Hits are given with their value; n = inactive; u = inconclusive; x = no result given; ! = a repeat was not active. In the library only some 2.9% were active in any assay of this set; here they are far more common.

SMILES | E-selectin induc | SIRT5 inh | DENV2 CPE rescue
CCC(=O)Nc1ccc2c(c1)C(=O)N(C)[C@@H]1CC[C@@H](CC(=O)N[C@H](C)c3ccccc3)O[C@H]1CO2 | n | n | n
C/C=C/c1ccc([C@H]2[C@H](CO)N(C(=O)CC)[C@H]2CNC(=O)C2CC2)cc1 | n | n | n
COc1ccc(CN(C)C[C@@H]2Oc3c(NC(=O)c4cc(C)nn4C)cccc3C(=O)N([C@H](C)CO)C[C@@H]2C)cc1 | n | n | n
C[C@H]1CN([C@@H](C)CO)C(=O)c2cc(NC(=O)Nc3ccc(F)cc3)ccc2O[C@H]1CN(C)S(=O)(=O)c1cccs1 | 26 | n | n
CCOC(=O)/C=C/C(=O)Nc1ccc(S(=O)(=O)Nc2nccs2)cc1 | x | n | n
O=C1C2C(C(=O)N1/N=C/c1cc([N+](=O)[O-])c(O)cc1O)C1C=CC2C12CC2 (configuration not stated) | n | n | n
CN(Cc1ccccc1)C(=O)c1cccnc1 | n | n | n
O=C(C[C@H]1C[C@H](C(=O)N2CCOCC2)[C@@]2(CCC3CCCC3)c3[nH]c4cc(-c5ccco5)ccc4c3CCN2C1=O)NCCc1ccccn1 | x | n | n
O=S(=O)(c1ccccc1)N1CCCCN2[C@H](C1)[C@H](c1ccc(C#CC3CCCC3)cc1)[C@@H]2CO | n | 19 | n
FC(F)(F)c1cc(CCN2CCNC[C@H]2Cc2cccc3ccccc23)cc(C(F)(F)F)c1 | n | n | 83.9
COc1cc(NC(=S)NN2CCN(C)CC2)cc(OC)c1OC | x | n | n
COc1ccc(COC[C@]23N=C4Sc5ccc([N+](=O)[O-])cc5C(=O)N4[C@H](c4ccccc4O2)[C@H]3CO[Si](C)(C)C(C)(C)C)cc1 | x | n | n
O=C(c1ccccc1)N1CC(=O)N2[C@H](C1)[C@H](c1ccc(C#CCC3CCCC3)cc1)[C@@H]2CO | n | n | n
CC1(C)OC(=O)C2=C(C[C@@H](C3CCCC3)O[C@H]2CCc2cccc(Cl)c2)O1 | n | n | n
CO[C@H]1CN(C)C(=O)c2cc(NC(=O)Nc3ccc(Cl)cc3)ccc2OC[C@H](C)NC[C@@H]1C | n | n | n
NCC[C@@H]1CC[C@@H](NC(=O)C2CCCC2)[C@@H](CO)O1 | n | n | 36
COc1ccc2c3c([nH]c2c1)[C@H](CO)N(C(=O)CN1CCOCC1)CC31CN(C)C1 | n | x | n
Cc1ccc(NC2C(=O)NC(=O)NC2=O)cc1 | n | n | 36
O=C(Cn1c(=O)oc2ccccc21)Nc1cccc(Cl)c1 | x | 28 | u
O=C(Cc1ccc(F)cc1)OCC(=O)N1CCN(S(=O)(=O)c2ccc(Cl)cc2)CC1 | n | 19 | n
CO[C@@H](CN(C)C(=O)c1cc(Cl)cc(Cl)c1)[C@H](C)CN(C(=O)Nc1ccc(F)cc1)[C@@H](C)CO | n | n | 91.5
C[C@H](CO)N1C[C@H](C)[C@@H](CN(C)Cc2ccc(C(F)(F)F)cc2)Oc2ccc(NC(=O)Cc3cn(C)c4ccccc34)cc2CC1=O | n | n | n
COc1cccc(OC)c1Nc1nc(C)nc2c1nnn2Cc1ccccc1Cl | n | n | 60.3
O=C(NCc1ccccc1)C(=O)NCC1OCCN1C(=O)c1cccs1 (configuration not stated) | n | n | n
C[C@@H]1CN([C@@H](C)CO)C(=O)c2cccc(NC(=O)C3CC3)c2O[C@@H]1CN(C)S(=O)(=O)c1cn(C)cn1 | n | n | 28.6
SMILES | E-selectin induc | SIRT5 inh | DENV2 CPE rescue
Cc1cccc(NC(=O)COC(=O)CCc2c[nH]c3ccccc23)c1C | n | n | n
O=C(N[C@H]1CC[C@H](CCNS(=O)(=O)c2cccc(Cl)c2)O[C@@H]1CO)c1ccccc1 | n | n | n
C[C@@H]1CN([C@H](C)CO)C(=O)CCCn2cc(nn2)CO[C@@H]1CN(C)Cc1cccc(C(=O)O)c1 | n | n | n
C[C@H](CO)N1C[C@H](C)[C@H](CN(C)Cc2ccc(-c3ccccc3)cc2)Oc2ccc(NC(=O)Cc3cn(C)c4ccccc34)cc2CC1=O | n | n | n
Cc1sc(NC(=O)c2ccco2)c(CN2CCN(c3ccc(F)cc3)CC2)c1C | x | n | x
Oc1c(Cl)cc(Cl)cc1/C=N/Nc1ncc(Br)cn1 | n | n | n
COc1ccc(S(=O)(=O)N(C)C[C@@H]2OCCCC[C@H](C)Oc3ccc(NS(=O)(=O)c4ccccc4)cc3C(=O)N([C@@H](C)CO)C[C@@H]2C)cc1 | x | n | n
C[C@@H]1CN([C@@H](C)CO)C(=O)Cc2cc(NC(=O)Nc3cccc4ccccc34)ccc2O[C@H]1CN(C)C | n | n | 21
C[C@@H]1CCCCO[C@H](CN(C)C(=O)Nc2ccc(C(F)(F)F)cc2)[C@H](C)CN([C@H](C)CO)C(=O)c2cc(NS(=O)(=O)c3ccccc3)ccc2O1 | n | n | 77
COc1ccc(NC(=O)N(C)C[C@@H]2Oc3c(NC(=O)CCCCCC(=O)Nc4ccccc4N)cccc3C(=O)N([C@@H](C)CO)C[C@@H]2C)cc1 | n | x | n
C[C@@H]1CN([C@@H](C)CO)C(=O)c2cccc(NS(=O)(=O)c3cn(C)cn3)c2O[C@H]1CN(C)C(=O)Nc1ccccc1 | n | n | n
OC(c1ccc(F)c(F)c1)c1nc(-c2ccccc2)cs1 (configuration not stated) | n | n | n
O=C(Nc1cccc(C(=O)N2CCCCC2)c1)c1ccccc1 | n | n | n
Nc1[nH]c(C(=O)c2ccc(Br)cc2)c(-c2ccc(Br)cc2)c1C(=O)NCCc1c[nH]c2ccccc12 | n | x | n
C[C@H]1CN([C@@H](C)CO)C(=O)c2cc(NC(=O)Nc3ccc(F)cc3)ccc2O[C@H]1CN(C)C | n | n | n
C[C@H](CO)N1C[C@H](C)[C@@H](CN(C)Cc2ccccc2)Oc2cc(C#C[C@@H](C)O)ccc2S1(=O)=O | n | n | n
C[C@@H]1CN([C@@H](C)CO)C(=O)c2cccc(NC(=O)C3CCCCC3)c2O[C@@H]1CN(C)CC1CC1 | n | n | n
COc1ccc(NC(=O)N2[C@@H]3CNC[C@H]2C3c2ccc(-c3ccccc3)cc2)cc1 (some centres not stated) | n | n | u
CN(C)Cc1cn(CC[C@H]2CC[C@H](NS(=O)(=O)c3ccccc3)[C@H](CO)O2)nn1 | n | 33.2 | n
COc1ccc(N2CCN(CCOc3ccc4c(C)cc(=O)oc4c3)CC2)cc1 | n | n | n
CC(=O)N1[C@H](CO)[C@H](c2ccccc2)[C@H]1CNC(=O)c1ccncc1 | n | n | 20.5
CC(C(=O)OCC(=O)Nc1ccc(S(N)(=O)=O)cc1)N1C(=O)c2ccccc2C1=O (configuration not stated) | n | n | n
Cc1cn(CC(=O)N[C@H](CO)Cc2c[nH]c3ccccc23)c(=O)[nH]c1=O | n | n | u
OC[C@@H]1[C@@H](c2ccc(-c3ccccc3F)cc2)[C@H]2CN(Cc3cncnc3)CCCCN12 | n | n | 68.3
Cc1[nH]c2ccccc2c1CC(=O)Nc1ccc(N(C)c2cccnc2)c(-c2ccc(F)c(F)c2)c1 | n | x | 84
COc1ccc(S(=O)(=O)N2CCCCCC2)cc1NC(=O)Cc1cccc(C(F)(F)F)c1 | x | n | 111
CCN(C(=O)CSc1nnc(-c2ccccc2)n1C)C1CCS(=O)(=O)C1 (configuration not stated) | n | n | n
COc1ccc([C@H]2CC(=O)C=C(c3ccc4cc[nH]c4c3)C2)cc1 | n | x | 66
OCCCNc1ncnc2c1cnn2-c1ccc(Cl)cc1 | x | n | n
CCOc1ccccc1N(CC(=O)Nc1cccc(OC)c1)S(=O)(=O)c1ccccc1 | n | n | n
